From PubChem BioAssay
A selection: hits, their analogues and other compounds. The true share with any hit is near 8.4%.
tolC growth inh = growth inhibitors of E. coli tolC mutant, primary screen, strain BW25113 ΔtolC::kan, 384-well | actives 2.2% (n = 65,000) | AID 573, 2007 | growth inhibition, % at 10 µM (by protocol) | OD615;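 active means growth inhibition at or above a cutoff equal to the mean over every tested compound plus 3 SD, cut at about 60% in these data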;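 further: growth measured after 20 h incubation at 37 °C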
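System: E. coli ΔtolC::kan strain BW25113; Buffer or medium: LB broth supplemented with 50 µg/mL kanamycin; Compound: 10 µM final, single dose; Incubation: bacterial growth with compound for 20 h at 37 °C; Signal: A615 absorbance measurement; Evaluation: growth inhibition in percent.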
Cav32 inh = Cav3.2 calcium influx blockers – cell-based, Fluo-4 calcium fluorescence, FDSS, MLSMR library, primary screen; Voltage-dependent T-type calcium channel subunit alpha-1H (Homo sapiens), O95180; AID 449739, 2010; Cav3.2-expressing cells; hits give low values; actives 4% (n = 100,000); B-score at 10 µM;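 active means single-dose well whose peak fluorescence ratio is a statistical outlier from its plate by either plate-standardised score or position-corrected B-score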
Ecoli WT expand = growth inhibitors of wild-type E. coli, primary screen, strain BW25113, expanded library, OD600 | OD600 absorbance | growth inhibition, % at 100 µM | actives 0.15% (n = 98,000);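 active means growth inhibition above about 50% at one test dose, limit read from the data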;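 further: growth measured after 20 h incubation at 37 °C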
PostGolgi yeast = phenotypic screen on post-Golgi transport, primary screen | inhibition, % at 10 µM | actives 0.9% (n = 98,000) | post-Golgi transport phenotypic cell assay | AID 739, 2007;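 further: yeast cells grown in 1536-well plates; yeast grown about 18 h at 30C before absorbance read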
PostGolgi ctrl = growth inhibition of yeast control strain, primary screen, counter-screen for post-Golgi transport modulator project; efflux-deficient yeast background strain, growth absorbance A615, 16 h; inhibition, % at 10 µM; actives 5% (n = 98,000); AID 738, 2007
* = called active by the depositor; . = no result given. Unless noted, no stated cut-off is given here; in the data, active means inhibition above about 30%; inactive means the rest.

SMILES	tolC growth inh	Cav32 inh	Ecoli WT expand	PostGolgi yeast	PostGolgi ctrl
CN(C)S(=O)(=O)n1ccnc1	.	0.46	3	-4	-4
CC(OC(=O)c1ccc2ccccc2n1)C(=O)Nc1ccc(N2CCOCC2)cc1 (configuration not stated)	-7	-0.42	-3	4	31*
C=CCOC(=O)C1=C[C@H](c2coc3ccccc3c2=O)[C@@H](CCCO)[C@H](OCC)O1	.	-0.09	.	.	.
Cc1cc(/C=N/NC(=O)c2cccc([N+](=O)[O-])c2)c(C)n1-c1ccc(Cl)cc1Cl	.	-6.4*	-18	34*	14
C#CCn1c(S(=O)(=O)Cc2ccc(OC)cc2)nc(-c2ccccc2)c1-c1ccccc1	.	-5.1*	-11	0	25
Cc1ccccc1OCC(=O)Nc1cccc(NC(=O)c2ccco2)c1	24	-1.3	-1	-1	-2
O=C(NCc1ccccn1)C1CCN(Cc2cnn(-c3ccccc3)c2-n2cccc2)CC1	.	1.2	-3	-5	2
Cc1nc2cc(-c3ccsc3-n3c(C)ccc3C)[nH]n2c(=O)c1Cl	.	-4.7*	2	-4	11
COc1ccc(-n2c(Cc3cccn3C)nnc2SCC(=O)Nc2nc(C)cs2)cc1	-11	.	-3	-5	-5
Cc1nn(Cc2c(F)c(F)c(F)c(F)c2F)c(C)c1NC(=O)c1ccc(COc2ccc(F)cc2)o1	.	-4.9*	-8	10	28
c1ccc(-c2csc(N3CCOCC3)n2)cc1	.	-1.9	5	19	-2
CN(CC(=O)Nc1ccc(C#N)cc1)Cc1ccc(Cl)c(Cl)c1	.	-6.6*	-1	4	34*
N#CC(c1cccc(Cl)c1)c1ccc2c(C(F)(F)F)cc(C(F)(F)F)nc2n1 (configuration not stated)	.	-9.2*	0	99*	102*
Cc1c(N2C(=O)/C(=C/c3ccccc3)SC2=S)c(=O)n(-c2ccccc2)n1C	.	1.4	6	5	9
CN(Cc1ccccc1)c1oc(COc2ccccc2F)nc1C#N	58	-4.5*	-7	-5	16
Cc1[nH]nc2c1C(c1cn[nH]c1-c1ccc(F)cc1)C(C#N)=C(N)O2 (configuration not stated)	28	.	1	14	-2
Cc1cccnc1NC(=O)COc1ccc2oc3c(c2c1)CCCC3	36	-5.6*	1	9	4
CCN1CCN(c2oc(COc3ccc(-c4ccccc4)cc3)nc2C#N)CC1	52	0.98	-8	1	6
CC(=O)c1cccc(NC(=O)N2CCC(c3nnc(SCC(N)=O)n3C)CC2)c1	-20	-0.35	4	-9	-10
CCOc1cc2nc(-c3ccc(OC)c(OC)c3)nc(N3CC(C)OC(C)C3)c2cc1OC (configuration not stated)	.	.	0	1	13
COc1ccc(OC)c(C2C(C#N)=C(N)Oc3cc(N)ccc32)c1 (configuration not stated)	4	-0.87	-2	-8	5
Cc1cc(OCC(=O)NCCCN(C)C)cc(C)c1Br	6	0.024	8	-5	-3
CC(=O)N(CCC(Cc1ccccc1)c1ccc2c(c1)OCO2)Cc1ccc(Cl)cc1 (configuration not stated)	.	-3.1*	-10	-3	36*
N#CCC(CNc1ncc(C(F)(F)F)cc1Cl)OC(=O)c1c(F)cccc1F (configuration not stated)	.	-3.7*	.	.	.
Cc1ccc(OCc2nnc(SCC(=O)c3cccs3)n2-c2ccccc2)cc1C	.	-4.7	-5	1	19
SMILES	tolC growth inh	Cav32 inh	Ecoli WT expand	PostGolgi yeast	PostGolgi ctrl
COc1ccc(Cc2nnc(NC(=O)c3c(-c4ccccc4)noc3C)s2)cc1	58	-5.2*	-6	15	19
CCOC(=O)c1c(NC(=O)CN2CCN(c3ccc(Cl)cc3)CC2)sc(C)c1C	.	-0.52	-7	-10	-1
CCc1nc2c(n1O)CCc1nonc1-2	-20	-0.26	-8	-6	3
COc1cc(OC)cc(C(=O)N/N=C/c2ccc(OC)c(COc3ccc4ccccc4c3)c2)c1	.	.	-14	1	1
C=CCNc1nc(Nc2ccc(-c3nc4ccccc4o3)cc2)nc(N2CCOCC2)n1	.	-0.069	-7	0	23
CCCCN(Cc1ccco1)C(=O)c1cc2c(=O)[nH]c3ccc(C)cc3c2s1	.	-0.18	-5	0	36*
O=c1cc(-c2ccccc2)nc2nc(SCc3ccccc3)[nH]n12	23	-4.6*	-8	-3	15
c1ccc(CSc2nnc(-c3sccc3-n3cccc3)o2)cc1	.	-0.92	-10	-1	1
Cc1csc2ncc(C(=O)NCc3ccccn3)c(=O)n12	-10	0.99	1	5	7
NCC[C@H](O)C(=O)N[C@@H]1C[C@H](N)[C@@H](O[C@H]2O[C@H](CN)[C@@H](O)[C@H](O)[C@H]2O)[C@H](O)[C@H]1O[C@H]1O[C@H](CO)[C@@H](O)[C@H](N)[C@H]1O	2	.	.	.	.
O=C(Nc1ccccc1C(F)(F)F)c1ccc(CN2CCC(Cc3ccccc3)CC2)cc1	.	-7.7*	-3	5	7
CCN(CCCNC(=O)C1CCC(=O)N1Cc1ccc(C)cc1)c1cccc(C)c1 (configuration not stated)	21	-3.4*	-3	6	5
